Most compounds without a hit are left out; they make up all but 1.5% or so of the library.
VLA-4 inh = inhibition in a human VLA-4 binding assay. P13612. VLA-4 expressing cells, ligand binding flow cytometry. inhibition, % (about 7 µM as worked out from the volumes in the protocol). actives 0.2% (n = 330,000). AID 2557; in the data active = inhibition above about 50%
T cell modulator = modulates CD8 T cell binding to vesicles; 2C CD8+ T cell-vesicle binding, flow cytometry; stronger effect = lower value; response (vesicle binding), % at 7 µM; actives 0.068% (n = 330,000);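 active = response, share of CD8 T cells binding vesicles, and their 90th percentile fluorescence all below set limits, cut at about 80% in these data, passing the limit was not always enough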;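 also: values below 100% mean blocked vesicle binding to the CD8+ T cells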
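Material: murine 2C transgenic CD8+ T lymphocytes / Also added: QL9-peptide-loaded Drosophila micro-vesicles bearing Ld, ICAM-1 and B7-1 / Schedule: binding step 1.5 h, 37 °C, antibody labelling 20 min, ice / Signal: flow cytometry, PE anti-B7-1 (FL2) versus Alexa647 anti-CD8 (FL8), PFA-fixed / Evaluation: percent CD8+ FL2 mean versus row control / Benchmarks: naked versus QL9-loaded vesicles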
CHT inh = inhibits the human high affinity choline transporter; Q9GZV3; CHT-expressing cells, membrane potential dye, choline response; stronger effect = lower value; B-score at 10 µM; actives 0.86% (n = 310,000); AID 488975;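 active = B-score over 3 SD under the library average, and starting fluorescence ratio not unusually high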;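 also: choline stimulus applied at its EC90 after an EC20 pre-addition; B-score computed on integrated fluorescence ratio after choline addition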
CHT PAM = allosteric activators of human choline transporter CHT. AID 488977. Q9GZV3. CHT-expressing cells, membrane potential dye, choline EC20; stronger effect = higher value; LV-AA mutant CHT in HEK293 cells. actives 0.49% (n = 310,000). B-score at 10 µM;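 active = initial fluorescence not abnormally high and integrated response B-score, plate-corrected, over 3 SD above library mean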
VLA-4 mod pick = confirmation of allosteric modulators of human VLA-4 integrin | shares compounds with VLA-4 inh | AID 2813 | U937 cells, HUTS-21 LIBS mAb binding, flow cytometry; LDV ligand present at threefold Kd | actives 2% (n = 1,300) | inhibition, % at 6.7 µM; in the data active = inhibition above about 40%;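 also: 0% = ligand without compound and 100% = no ligand background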
* marks the source's active call; other numbers are inactive results; i = inactive; nt = not tested or not shown.

SMILES | VLA-4 inh | T cell modulator | CHT inh | CHT PAM | VLA-4 mod pick
CCOC(=O)C/C(C)=N/NC(=O)CNc1cccc(Cl)c1C | 11.7 | 95.8 | i | i | nt
COc1ccc(-n2c(Cc3cc(=O)[nH]c(=O)[nH]3)nnc2SCc2ccccc2)cc1 | 51.1* | 488.0 | i | i | 4.7
O=C(c1cccc([N+](=O)[O-])c1)N1CCCN(C(=O)c2cccc([N+](=O)[O-])c2)CC1 | -5.5 | 285.5 | i | i | nt
CCCC(=O)Nc1ccc(C(=O)Nc2nc(CC(=O)OCC)cs2)cc1 | 56.2* | 265.1 | i | i | 2.0
CCOC(=O)Cn1nnnc1CN(Cc1ccccc1)Cc1cc2cc(CC)ccc2[nH]c1=O | 70.8* | 802.0 | i | i | -11.5
N=c1c(C(=O)NCc2ccc(F)cc2)cc2c(=O)n3ccccc3nc2n1CC1CCCO1 (centres undefined) | 89.4* | 190.7 | i | i | 3.7
CC(C)(C)N(NC(=O)Nc1ccccc1)C(=O)c1ccccc1Cl | 93.7* | 246.9 | i | i | -15.5
CCOCCn1c(=NC(=O)/C=C/c2ccccc2Cl)sc2cc(NC(C)=O)ccc21 | 43.4 | 246.9 | i | i | -9.3
Cc1c(S(=O)(=O)N2CCC(C)CC2)c(=O)n(C)c(=O)n1C | 50.4* | 289.3 | i | i | 2.6
CCOC(=O)NC(=O)/C(C#N)=C/c1ccc(N(C)C)cc1 | -16.1 | i | i | i | 2.1
N#CCOc1ccccc1/C=N/n1nnnc1N | 13.1 | 238.6 | i | i | nt
Cn1c(C(=O)NCCN2CCOCC2)cc2c(=O)n(C)c3ccccc3c21 | 4.6 | 262.3 | i | i | nt
COC(=O)Cc1ccc(NC(=O)c2ccc(C)c(C)c2)cc1 | 60.1* | 355.9 | i | i | 10.9
COc1cc(/C=C2/SC(=Nc3ccc(O)cc3)NC2=O)ccc1O | -211.7 | 276.6 | i | i | nt
COCCCN(C(=O)CCOc1ccc(C)cc1)c1c(N)n(Cc2ccccc2)c(=O)[nH]c1=O | 49.8* | 208.5 | i | i | 4.0
COc1ccc(N(CC(=O)N2CCc3ccccc32)S(=O)(=O)c2c(C)nn(C)c2C)cc1 | 15.8 | 389.9 | i | i | -0.8
CSc1ncccc1C(=O)OCC(=O)Nc1ccc(S(=O)(=O)N2CCCC2)cc1 | 42.8 | 258.9 | i | i | 7.0
CCOc1ccc(NC(=O)CSc2nnnn2-c2ccc(C(N)=O)cc2)cc1 | 9.7 | 98.1 | i | i | nt
Cc1ccc(S(=O)(=O)c2ccc(Cl)cc2)cc1S(=O)(=O)N(C)CC(=O)O | 48.0 | 283.3 | i | i | -2.8
CCN(CC(=O)NCc1ccc(Cl)cc1)S(=O)(=O)c1ccc(NC(C)=O)cc1 | 3.4 | 434.3 | i | i | nt
CC(=O)c1ccccc1NS(=O)(=O)c1ccc2c(c1)CC(=O)N2 | 7.0 | 624.8 | nt | nt | 1.8
CCCOc1ccc(N2C(=O)CC(N3CCC(C(=O)OCC)CC3)C2=O)cc1 (centres undefined) | 4.1 | i | i | i | -6.7
COc1cc(CCCN2C(=O)C(=O)NC[C@@H]2C(C)O)cc(OC)c1OC (some centres undefined) | -6.0 | 479.8 | i | i | -4.1
CCOC(=O)/C(C#N)=C/c1c(N2CCN(c3ccccc3)CC2)nc2ccccn2c1=O | -18.9 | 245.2 | i | i | nt
O=C1C2CCCCN2C(=O)N1CCN1CCN(c2ccc([N+](=O)[O-])cc2)CC1 (centres undefined) | 93.2* | 263.5 | i | i | 2.7
SMILES | VLA-4 inh | T cell modulator | CHT inh | CHT PAM | VLA-4 mod pick
CC(C)CC(=O)Nc1ccc(C(=O)COC(=O)C2CCC2)cc1 | -3.6 | 288.0 | i | i | nt
Cc1cccc(OCCC(=O)Nc2ccc(N3CCOCC3)cc2N2CCOCC2)c1 | 50.5* | 319.5 | nt | nt | 2.7
CC[n+]1c(/C=C(\C)Nc2ccccc2)sc2ccccc21 | -4.4 | 225.7 | i | i | nt
O=C(Nc1ccccc1Cl)Nc1ccccc1Cl | 15.4 | 222.8 | i | i | 5.4
CCN(CC(=O)Nc1ccc(N2CCOCC2)cc1)CC(=O)NC(C)(C)C | 45.1 | 252.9 | i | i | -10.2
COC(=O)c1ccc2c(=O)n(CCCCCC(=O)NC(C)C)c(=O)[nH]c2c1 | 6.9 | 194.5 | i | i | nt
CCc1ccc(C(C)NC(=S)NCc2ccc(F)cc2)cc1 (centres undefined) | 1.4 | 199.4 | i | i | nt
CC1CC(=O)N(CC(=O)Nc2ccccc2F)c2ccccc2S1(=O)=O (centres undefined) | -4.4 | 215.4 | i | i | nt
CCN(C[C@H]1N[C@@](Cc2ccccc2)(C(=O)OC)[C@H]2C(=O)N(Cc3ccccc3)C(=O)[C@@H]12)C(=O)COC | -9.9 | 235.9 | nt | nt | 2.7
CN(CC(=O)NCc1ccccc1F)S(=O)(=O)c1ccc(Cl)cc1 | 5.6 | 107.6 | i | i | 0.7
O=C(CCCN1C(=O)c2cccc3cccc(c23)C1=O)NCc1cccs1 | -5.7 | 626.8 | i | i | nt
COc1ccc(-c2nnc(N)s2)cc1 | -0.3 | 187.7 | i | i | nt
COc1ccc(CCN=C(N)NS(=O)(=O)c2cc(F)ccc2F)cc1 | 16.9 | 372.6 | i | i | nt
CCCCC[C@@H]1C=C(C(=O)O)[C@H](c2ccc(Cl)c(Cl)c2)N1S(=O)(=O)c1ccc(C)cc1 | 42.4 | 361.2 | nt | nt | nt
COc1ccc(CC(=O)NC(C)c2ccc(S(N)(=O)=O)cc2)cc1S(=O)(=O)N1CCOCC1 (centres undefined) | 3.9 | 214.6 | i | i | nt
O=C(N/N=C/c1cccnc1)c1cc(-c2ccccc2)nc2ccccc12 | 18.4 | 147.9 | i | i | nt
CC1CCc2c(sc(NC(=O)c3ccccc3C(=O)O)c2C#N)C1 (centres undefined) | -0.5 | 142.9 | i | i | nt
O=C(CSc1nnc(Cc2cc(=O)[nH]c(=O)[nH]2)n1-c1ccc(F)cc1)N1CCCCC1 | 18.0 | 96.2 | i | i | 2.4
COc1ccc(OC)c(C(c2nnnn2CC2CCCO2)N2CCN(C)CC2)c1 (centres undefined) | -6.9 | 402.2 | i | i | nt
CCCCC[C@@H]1C=C(C(=O)O)[C@H](c2ccc(OC)c(OC)c2)N1S(=O)(=O)c1ccc(C)cc1 | 26.8 | 0.0 | nt | nt | 3.3
COc1ccc(C(CNC(=O)c2cccc(S(=O)(=O)NCc3ccccc3)c2)N2CCOCC2)cc1 (centres undefined) | 0.1 | 421.2 | i | i | nt
CN1C(=O)/C(=N\OC(=O)c2cccc3ccccc23)c2ccccc21 | 66.0* | 255.4 | i | i | 0.0
COc1ccc(CNC(=O)CN(C)S(=O)(=O)c2ccccc2)cc1 | 52.3* | 375.0 | i | i | 0.7
Cc1ccccc1C(=O)NCC(=O)OC(C)C(=O)NCc1ccco1 (centres undefined) | 6.2 | 393.4 | i | i | nt
Cc1c(N(C(=O)c2cc(=O)[nH]c3ccccc23)C(C)C)c(=O)n(-c2ccccc2)n1C | 10.5 | 210.2 | i | i | 0.0
